One data set has as its system SK-OV-3. In words: Cytotoxicity against human SKOV3 cells after 72 hrs by SRB assay. In kind it is functional, cell-based. As to conditions: SK-OV-3, 72 h. Summed up:
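SK-OV-3 ovarian cells were grown in RPMI 1640 with 10% FBS at 37 °C and 5% CO2, seeded at 0.4–1.0 × 10⁴ cells/well and treated after 24 h. Compounds were dissolved in DMSO (≤0.1% final) and tested at at least five concentrations for 72 h. Growth was read by SRB at OD 520 nm; tests were run 3 times in quadruplicate. IC50 came from survival-versus-concentration curves.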

Data set [1] concerns A549. In words: Antitumor activity against human A549 cells xenografted BALB/cA mouse at 18 mg/kg, iv relative to control. In kind it is functional. Summed up:
(§1)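 A549 NSCLC cells were injected s.c. into BALB/cA nude mice (18 ± 3 g, 6 per group). After 2–3 passages, tumors were grafted s.c. at the right oxter. Once tumors were palpable (about 100–300 mm³ in methods; 80–150 mm³ in table footnote), mice were randomized to untreated, docetaxel or treated groups, dosed i.v., and measured by calipers 3 times weekly. T/C% = mean treated/mean control tumor volume × 100, read at day 14.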

For data set [2], the system named is Mus musculus. Briefly: Toxicity in BALB/cA nude mouse assessed as change in body weight at 12 mg/kg, iv. As to conditions: in vivo.
Data set [3] concerns A549. In words: Antitumor activity against human A549 cells xenografted BALB/cA mouse at 12 mg/kg, iv relative to control. In kind it is functional. Summed up: as §1
In data set [4] the test system is Mus musculus. In words: Toxicity in BALB/cA nude mouse assessed as survival at 18 mg/kg, iv. As to conditions: in vivo.
The subject of data set [5] is Mus musculus. In words: Toxicity in BALB/cA nude mouse assessed as survival at 12 mg/kg, iv. Conditions: in vivo.
For data set [6], the system named is Mus musculus. In words: Toxicity in BALB/cA nude mouse assessed as change in body weight at 18 mg/kg, iv. As to conditions: in vivo.
A short description of data set [7]: Toxicity in Kunming mouse assessed as survival. In kind it is organism-based. Conditions: in vivo. In outline:
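Healthy Kunming mice of both sexes, 18–22 g, split into 7 weight-matched groups of 10. Single i.p. dose at 92.0, 115.0, 143.0, 179.0, 224.0, 280.0 or 350.0 mg/kg. Behaviour, body weight and deaths recorded over 14 days. LD₅₀ with 95% confidence limits derived by the Bliss method.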

Data set [8] relates to A549. In words: Antitumor activity against human A549 cells xenografted BALB/cA mouse at 16 mg/kg, iv relative to control. In kind it is functional. In outline:
as §1

Data set [9] deals with Mus musculus. Briefly: Toxicity in BALB/cA nude mouse assessed as change in body weight at 16 mg/kg, iv. Conditions: in vivo.
For data set [10], the system named is Mus musculus. Briefly: Toxicity in BALB/cA nude mouse assessed as survival at 16 mg/kg, iv. Conditions: in vivo.

The results in this text go back to ChEMBL document CHEMBL1153862, “Design, synthesis and biological evaluation of novel fluorinated docetaxel analogues” (Eur J Med Chem, 2009).

`CC(=O)O[C@@]12CO[C@@H]1C[C@H](O)[C@@]1(C)C(=O)[C@H](O)C3=C(C)[C@@H](OC(=O)[C@H](O)[C@@H](NC(=O)OC(C)(C)C(F)(F)F)c4ccccc4)C[C@@](O)([C@@H](OC(=O)c4cccc(F)c4)[C@H]21)C3(C)C` displayed an IC50 in the data set with SK-OV-3 of 34 nM.
As to `CC(=O)O[C@@]12CO[C@@H]1C[C@H](O)[C@@]1(C)C(=O)[C@H](O)C3=C(C)[C@@H](OC(=O)[C@H](O)[C@@H](NC(=O)OC(C)(C)C(F)F)c4ccccc4)C[C@@](O)([C@@H](OC(=O)c4cccc(F)c4)[C@H]21)C3(C)C`, the T/C in the data set on A549 [1] is on record as 24.4%; in the data set with A549 [3], 51.7%. For the same compound, the Activity in the data set on Mus musculus [2] is -16.5%; in the data set on Mus musculus [4], “Non-toxic”; with Mus musculus [5], “Non-toxic”; in the data set with Mus musculus [6] it was -26.7%. The midpoint of inhibition in the data set on SK-OV-3, the IC50, lay at 0.05 nM.
In the case of `CC(=O)O[C@@]12CO[C@@H]1C[C@H](O)[C@@]1(C)C(=O)[C@H](O)C3=C(C)[C@@H](OC(=O)[C@H](O)[C@@H](NC(=O)OC(C)(C)C(F)(F)F)c4ccccc4)C[C@@](O)([C@@H](OC(=O)c4ccccc4)[C@H]21)C3(C)C`, the T/C was 72% in the data set on A549 [1] and 91.8% in the data set on A549 [3]. Also, the Activity in the data set with Mus musculus [2] is reported as 0%; with Mus musculus [4] it was “Non-toxic”; in the data set on Mus musculus [5], “Non-toxic”; in the data set on Mus musculus [6] it was -9.7%. This compound yielded an IC50 in the data set with SK-OV-3 of 0.01 nM.
As to `CC(=O)O[C@@]12CO[C@@H]1C[C@H](O)[C@@]1(C)C(=O)[C@H](O)C3=C(C)[C@@H](OC(=O)[C@H](O)[C@@H](NC(=O)OC(C)(C)CF)c4ccccc4)C[C@@](O)([C@@H](OC(=O)c4cccc(F)c4)[C@H]21)C3(C)C`, the values for the T/C in the data set with A549 [1] and in the data set with A549 [3] were 30.2% and 53.7%, respectively. Moreover, the Activity is -18% in the data set on Mus musculus [2], “Non-toxic” in the data set on Mus musculus [4], “Non-toxic” in the data set with Mus musculus [5] and -31.3% in the data set on Mus musculus [6]. Besides, in the data set on SK-OV-3, the midpoint of inhibition, the IC50, lay at 0.03 nM.
Take `CC(=O)O[C@@]12CO[C@@H]1C[C@H](O)[C@@]1(C)C(=O)[C@H](O)C3=C(C)[C@@H](OC(=O)[C@H](O)[C@@H](NC(=O)OC(C)(C)CF)c4ccccc4)C[C@@](O)([C@@H](OC(=O)c4ccccc4)[C@H]21)C3(C)C`: in data set [7], the LD50 is 74.1 mg/kg. The Activity in the data set on Mus musculus [2] is -19.1%; in the data set on Mus musculus [5] it was “Non-toxic”; in the data set with Mus musculus [9], -22%; in the data set on Mus musculus [10], “Non-toxic”. Further, the T/C is reported as 41.5% with A549 [3] and 37.9% in the data set with A549 [8]. In the data set on SK-OV-3, this compound came in with an IC50 of 3.8 nM.
Turning to `CC(=O)O[C@@]12CO[C@@H]1C[C@H](O)[C@@]1(C)C(=O)[C@H](O)C3=C(C)[C@@H](OC(=O)[C@H](O)[C@@H](NC(=O)OC(C)(C)C)c4ccccc4)C[C@@](O)([C@@H](OC(=O)c4ccccc4)[C@H]21)C3(C)C.O.O.O` [DOCETAXEL], the figures for the Activity in the data set on Mus musculus [2] and in the data set with Mus musculus [5] were -19.6% and “Non-toxic”, respectively. In addition, the T/C with A549 [3] is reported as 43%. Besides, the IC50 in the data set with SK-OV-3 was found to be 3.4 nM.
As to `CC(=O)O[C@@]12CO[C@@H]1C[C@H](O)[C@@]1(C)C(=O)[C@H](O)C3=C(C)[C@@H](OC(=O)[C@H](O)[C@@H](NC(=O)OC(C)(C)C(F)F)c4ccccc4)C[C@@](O)([C@@H](OC(=O)c4ccccc4)[C@H]21)C3(C)C`, the values for the T/C with A549 [1] and in the data set with A549 [3] were 83.5% and 91.5%, respectively. Moreover, the Activity is 0% with Mus musculus [2], “Non-toxic” with Mus musculus [4], “Non-toxic” in the data set with Mus musculus [5] and -7.7% in the data set with Mus musculus [6]. The IC50 in the data set with SK-OV-3 is 0.02 nM.
